Results from ChEMBL document CHEMBL1124597, “Quinones. 4. Novel eicosanoid antagonists: synthesis and pharmacological evaluation” (J Med Chem, 1989).

Key:
Oryctolagus cuniculus [1] = organism: Oryctolagus cuniculus; assay: In vitro percent inhibition against U-44,069 (10e-7 M) induced contraction of rabbit aorta at 10e-5 M concentration.; type: functional
Outline: (§1)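 Rabbit aortic strips (2-3 mm × 3 cm) in Krebs-Henseleit, 37 °C, 95% O2/5% CO2, 2 g resting tension, isometric recording. Drugs (final 10⁻⁵ to 10⁻⁸ M, 0.01% DMSO) added 10 min before U-44069 (2-6 nM, about 50% of the 30 mM KCl contraction). Percent inhibition, or concentration reducing contraction by 50%; duplicate means.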

Oryctolagus cuniculus [2] = organism: Oryctolagus cuniculus; assay: In vitro percent inhibition against U-44,069 (10e-7 M) induced contraction of rabbit aorta at 10e-6 M concentration; type: functional; outline: as §1
Oryctolagus cuniculus [3] = organism: Oryctolagus cuniculus; assay: In vitro concentration that reduced U-44069-induced contraction of the rabbit aorta by 50%; type: functional; outline: as §1
Oryctolagus cuniculus [4] = organism: Oryctolagus cuniculus; assay: In vitro percent inhibition against U-44,069 (10e-7 M) induced contraction of rabbit aorta at 10e-7 M concentration; type: functional; outline: as §1
Cavia porcellus [5] = organism: Cavia porcellus; assay: In vitro concentration that reduced U-44069-induced aggregation of guinea pig platelets by 50%; type: functional
Outline: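 PRP from conscious male guinea pigs, blood taken by cardiac puncture into 3.15% citrate (1:9); platelets adjusted to 450 000/μL. PRP preincubated 2 min at 37 °C, then incubated 2 min with U-44069 at a concentration giving submaximal aggregation. IC50 = antagonist concentration reducing aggregation by 50%.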

Cavia porcellus [6] = assay: In vivo percentage of inhibition against LTD -induced bronchoconstriction in guinea pig at a concentration of 0.31 mg/kg after 1 hour of oral administration; type: functional
Outline: (§2)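 Guinea pigs were challenged iv with LTD4, PAF or U-46619, each at 10 µg/kg. Bronchoconstriction was measured by the Konzett-Rössler overflow method, as for the sensitized animals (urethane 1.5 g/kg ip, gallamine 1 mg/kg iv). Drug suspended in 5% gum arabic was dosed orally 1 h before spasmogen; eight animals per group; percent inhibition of bronchoconstriction.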

Cavia porcellus [7] = assay: In vivo percentage of inhibition against LTD -induced bronchoconstriction in guinea pig at a concentration of 0.08 mg/kg after 1 hour of oral administration; type: functional
Outline: (§3)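 Urethane-anesthetized (1.5 g/kg ip) guinea pigs given gallamine (1 mg/kg iv); bronchoconstriction measured by Konzett-Rössler overflow. Challenge was U-46619, LTD4 or PAF at 10 μg/kg iv, or IgG1-mediated in animals sensitized ip with egg albumin (1 mg/kg)/FCA and used 3 weeks later. Drug given orally in 5% gum arabic 1 h before challenge; n = 8. ID50 = dose giving 50% inhibition.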

Cavia porcellus [8] = assay: In vivo percentage of inhibition against LTD -induced bronchoconstriction in guinea pig at a concentration of 1.25 mg/kg after 1 hour of oral administration; type: functional; outline: as §3
Cavia porcellus [9] = assay: In vivo percentage of inhibition against U-46619 -induced bronchoconstriction in guinea pig at a concentration of 0.08 mg/kg after 1 hour of oral administration; type: functional; outline: as §3
Oryctolagus cuniculus [10] = organism: Oryctolagus cuniculus; assay: In vitro concentration that reduced U-44069-induced contraction of the rabbit aorta; type: functional; conditions: read-out: pA2 (converted); outline: as §1
Cavia porcellus [11] = organism: Cavia porcellus; assay: In vitro concentration that reduced U-46619-induced contraction of guinea pig lung; conditions: read-out: pA2 (converted)
Cavia porcellus [12] = assay: In vivo percentage of inhibition against U-46619-induced bronchoconstriction in guinea pig at a concentration of 1.25 mg/kg after 1 hour of oral administration; type: functional; outline: as §3
Cavia porcellus [13] = assay: In vivo percentage of inhibition against LTD -induced bronchoconstriction in guinea pig at a concentration of 5 mg/kg after 1 hour of oral administration; type: functional; outline: as §3
Cavia porcellus [14] = assay: In vivo percentage of inhibition against U-46619 -induced bronchoconstriction in guinea pig at a concentration of 0.31 mg/kg after 1 hour of oral administration; type: functional; outline: as §2
Cavia porcellus [15] = assay: In vivo percentage of inhibition against LTD -induced bronchoconstriction in guinea pig at a concentration of 20 mg/kg after 1 hour of oral administration; type: functional; outline: as §3
Cavia porcellus [16] = assay: In vivo percentage of inhibition against U-46619-induced bronchoconstriction in guinea pig at a concentration of 20 mg/kg when after 1 hour of oral administration; type: functional; outline: as §3
Cavia porcellus [17] = assay: In vivo percentage of inhibition against U-46619 -induced bronchoconstriction in guinea pig at a concentration of 5 mg/kg after 1 hour of oral administration.; type: functional; outline: as §3

Row | IC50 (Oryctolagus cuniculus [3]) | Structure (SMILES) | Inhibition (Oryctolagus cuniculus [1]) | Inhibition (Oryctolagus cuniculus [2]) | further results
1 | 3400 nM | CC1=C(C)C(=O)C(C(CCCCCCCC(=O)O)c2ccccc2)=C(C)C1=O (stereo not drawn) | 94% | 0% | –
2 | – | CC1=C(C)C(=O)C(C(CCCCC(=O)O)c2ccccc2)=C(C)C1=O (stereo not drawn) | 63% | – | –
3 | – | CC1=C(C)C(=O)C(C(CCCCCC(=O)NC(C)C)c2ccccc2)=C(C)C1=O (stereo not drawn) | 8% | – | –
4 | – | CC1=C(C)C(=O)C(C(CCCCC(C)(C)C(=O)O)c2ccccc2)=C(C)C1=O (stereo not drawn) | 12% | – | –
5 | 1400 nM | COC(=O)CCCCCC(C1=C(C)C(=O)C(C)=C(C)C1=O)c1ccccc1 (stereo not drawn) | 95% | 36% | –
6 | – | CC1=C(C)C(=O)C(C(CCCCCC(N)=O)c2ccccc2)=C(C)C1=O (stereo not drawn) | 6% | – | –
7 | – | CC1=C(C)C(=O)C(C(CCCCCC(=O)NC(C)c2ccccc2)c2ccccc2)=C(C)C1=O (stereo not drawn) | 33% | – | –
8 | – | CC1=C(C)C(=O)C(C(CCCCCc2nnn[nH]2)c2ccccc2)=C(C)C1=O (stereo not drawn) | 2% | – | –
9 | 240 nM | CC1=C(C(CCCCCC(=O)O)c2ccccc2)C(=O)c2ccccc2C1=O (stereo not drawn) | 100% | 99% | Inhibition (Oryctolagus cuniculus [4]): 20%
10 | – | CC1=C(C)C(=O)C(C(CCC(=O)NCC(=O)O)c2ccccc2)=C(C)C1=O (stereo not drawn) | 0% | – | –
11 | – | CC1=C(C)C(=O)C([C@H](CCCCCC(=O)O)c2ccccc2)=C(C)C1=O | – | – | IC50 (Cavia porcellus [5]): 120 nM; inhibition in vivo at 0.31 mg/kg (Cavia porcellus [6]): 85%; inhibition in vivo at 0.08 mg/kg (Cavia porcellus [7]): 12%; inhibition in vivo at 1.25 mg/kg (Cavia porcellus [8]): 85%; inhibition in vivo at 0.08 mg/kg (Cavia porcellus [9]): 72%; Kb (Oryctolagus cuniculus [10]): 2.51 nM; Kb (Cavia porcellus [11]): 1.58 nM; inhibition in vivo at 1.25 mg/kg (Cavia porcellus [12]): 93%; inhibition in vivo at 5 mg/kg (Cavia porcellus [13]): 80%; inhibition in vivo at 0.31 mg/kg (Cavia porcellus [14]): 75%
12 | – | CC1=C(C)C(=O)C(C(CCCCCCCCC(=O)O)c2ccccc2)=C(C)C1=O (stereo not drawn) | 41% | – | –
13 | 1900 nM | CC1=C(C)C(=O)C(C(CCCCCC(=O)O)c2cccc(F)c2)=C(C)C1=O (stereo not drawn) | 100% | 31% | –
14 | – | COC1=C(OC)C(=O)C(C(CCCCCC(=O)O)c2ccccc2)=C(C)C1=O (stereo not drawn) | 0% | – | –
15 | – | CC1=C(C)C(=O)C(C(CCCCCC(=O)O)c2cccc(C(F)(F)F)c2)=C(C)C1=O (stereo not drawn) | 64% | – | –
16 | – | CC1=C(C)C(=O)C(C(CCCCCC(=O)O)c2ccc(C(C)C)cc2)=C(C)C1=O (stereo not drawn) | 4% | – | –
17 | 3000 nM | COc1ccc(C(CCCCCC(=O)O)C2=C(C)C(=O)C(C)=C(C)C2=O)cc1 (stereo not drawn) | 100% | 3% | –
18 | 1000 nM | CC1=C(C)C(=O)C(C(CCCCCC(=O)O)c2ccc(C)cc2)=C(C)C1=O (stereo not drawn) | 100% | 50% | –
19 | – | CC1=C(C)C(=O)C([C@@H](CCCCCC(=O)O)c2ccccc2)=C(C)C1=O | – | – | IC50 (Cavia porcellus [5]): 13000 nM; inhibition in vivo at 20 mg/kg (Cavia porcellus [15]): 65%; inhibition in vivo at 20 mg/kg (Cavia porcellus [16]): 68%; Kb (Oryctolagus cuniculus [10]): 229 nM; Kb (Cavia porcellus [11]): 295 nM; inhibition in vivo at 5 mg/kg (Cavia porcellus [17]): 47%; inhibition in vivo at 5 mg/kg (Cavia porcellus [13]): 27%
20 | – | CC1=C(C)C(=O)C(C(CCCC#CC(=O)O)c2ccccc2)=C(C)C1=O (stereo not drawn) | 72% | – | –
